# In article PMC4000071 (Journal of Toxicologic Pathology, 2014):
# How the values were obtained:
# [1] = target: 5-HT1B receptors in the rat cerebral cortex (Rattus norvegicus, UniProt P28564); experiment: 5-HT1B receptor binding in rat cerebral cortex
# 1-month = type: in vivo, beagle dogs; conditions: dog; for mean brain concentration relative to that at 2.3 mg/kg: 4 weeks
# How it was run: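 Beagles (7 males, 5 females) were dosed once daily by oral gavage for 4 weeks at 0, 2.3, 14 or 47 mg/kg/day. The vehicle was 0.1 M lactic acid in water (pH 3.0) at 5 mL/kg. Plasma was sampled on Days 1, 7 and 28. At necropsy, brain stem, hippocampus and frontal lobe were taken for drug measurement. Terminal plasma and brain concentrations are reported.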
# beagle dogs = experiment: 3-month toxicity study, in-life, clinical pathology and pathology; type: in vivo
# How it was run: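 Beagles aged 9 months received 0, 7, 15 or 30 mg/kg/day by oral gavage for 3 months in 0.1 M lactic acid (pH 3.0). Groups were 3/sex/dose, with 3/sex added for 5-week recovery in control and high dose. Neurologic examination was done. Clinical pathology: pretest, Weeks 6, 13, end of recovery. Full tissue list including dorsal root ganglia. Eyes/optic nerve fixed in Davidson's, sciatic nerve in Bouin's, others in formalin. Sections ~5 µm, H&E.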
# guinea pig = conditions: 0.6 µmol/kg. p.o.; cited from earlier work
# adrenergic α1D receptor = target: T1, adrenergic α1D receptor (Homo sapiens, UniProt P25100); experiment: secondary pharmacology screens, α1D; type: binding; conditions: 10 µM
# T1 sequence (P25100 1-572): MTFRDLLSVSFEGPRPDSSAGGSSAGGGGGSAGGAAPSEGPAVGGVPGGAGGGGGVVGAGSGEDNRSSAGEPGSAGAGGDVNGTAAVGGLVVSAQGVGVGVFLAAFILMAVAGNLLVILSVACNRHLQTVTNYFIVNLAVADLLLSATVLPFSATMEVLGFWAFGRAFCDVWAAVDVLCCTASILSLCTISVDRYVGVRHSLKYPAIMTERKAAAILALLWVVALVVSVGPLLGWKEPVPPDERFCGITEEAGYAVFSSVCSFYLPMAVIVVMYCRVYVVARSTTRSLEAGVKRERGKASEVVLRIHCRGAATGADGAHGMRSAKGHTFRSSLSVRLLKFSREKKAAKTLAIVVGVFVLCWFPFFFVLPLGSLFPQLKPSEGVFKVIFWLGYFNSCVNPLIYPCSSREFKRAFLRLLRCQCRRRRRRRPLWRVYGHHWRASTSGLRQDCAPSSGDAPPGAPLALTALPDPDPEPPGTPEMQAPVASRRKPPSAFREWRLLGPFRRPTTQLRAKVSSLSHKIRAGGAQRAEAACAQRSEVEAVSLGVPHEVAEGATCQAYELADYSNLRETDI
# [2] = man, 5 mg projected efficacious dose; cited from earlier work
# healthy volunteers = conditions: single ascending oral doses from 1 to 40 mg; cited from earlier work
# [3] = Female 15 mg/kg/day (N=3), 3 months
# [4] = Female 15 mg/kg/day (N=3), 3 months, highest incidence shown
# [5] = Female 30 mg/kg/day (N=2), after 5 weeks of recovery
# [6] = Female 30 mg/kg/day (N=5), after 3 months of dosing
# [7] = Male 7 mg/kg/day (N=3), 3 months, highest incidence shown
# [8] = Male 15 mg/kg/day (N=3), 3 months
# [9] = Male 15 mg/kg/day (N=3), 3 months, highest incidence shown
# [10] = Male 30 mg/kg/day (N=3), 3 months
# [11] = Male 30 mg/kg/day (N=3), 3 months, highest incidence shown
# [12] = Male 30 mg/kg/day (N=3), after 5 weeks of recovery
# [13] = Male 30 mg/kg/day (N=6), after 3 months of dosing
# [14] = dog, 30 mg/kg/day 3 months then 5-week recovery
# [15] = dog, 30 mg/kg/day males, Week 3 until end of dosing
# [16] = dog, 30 mg/kg/day, after 3 months
# Chain of 5-HT1B receptors in the rat cerebral cortex (P28564 whole entry): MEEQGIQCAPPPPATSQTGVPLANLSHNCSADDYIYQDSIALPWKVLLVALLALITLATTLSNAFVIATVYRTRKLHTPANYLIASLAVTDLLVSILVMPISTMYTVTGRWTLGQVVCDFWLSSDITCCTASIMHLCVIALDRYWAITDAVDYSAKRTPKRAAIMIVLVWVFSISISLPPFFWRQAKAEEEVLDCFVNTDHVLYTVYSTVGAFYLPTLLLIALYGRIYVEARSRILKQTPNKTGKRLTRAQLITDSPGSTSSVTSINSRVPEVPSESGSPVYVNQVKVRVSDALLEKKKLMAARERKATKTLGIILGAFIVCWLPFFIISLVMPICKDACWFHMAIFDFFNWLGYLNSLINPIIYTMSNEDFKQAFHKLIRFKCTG
smiles,measurement,setting,value
"COc1cc2c(c(N3CCN(C)CC3)c1)O[C@@H](C(=O)Nc1ccc(N3CCOCC3)cc1)CC2 [AZD3783, (2R)-6-methoxy-8-(4-methylpiperazin-1-yl)-N-(4-morpholin-4-ylphenyl) chromane-2-carboxamide]",Ki,[1]; rat cerebral cortex,0.051 µM
same,affinity lower than for the guinea pig or human 5-HT1B receptors,[1]; rat vs guinea pig or human,approximately 4 fold
same,mean brain concentration relative to that at 2.3 mg/kg,1-month; 14 mg/kg,38 fold
same,mean brain concentration relative to that at 2.3 mg/kg,1-month; 47 mg/kg,460 fold
same,brain/plasma concentration ratio,"1-month; across the dose range, after 4 weeks of dosing",approximately 4
same,"D.R. ganglion: cerv., thoracic, lumbar: Vacuolation; ganglion cell (incidence)","beagle dogs; Female 7 mg/kg/day (N=3), 3 months, highest incidence shown",2
same,Ophthalmologic finding: Normal (number of dogs),"beagle dogs; Female 7 mg/kg/day (N=3), after 3 months of dosing",3
same,Brain: Degeneration/necrosis; neuronal (incidence),beagle dogs; [3],1
same,Brain: Degeneration: nerve fiber (incidence),beagle dogs; [3],1
same,Brain: Gliosis (incidence),beagle dogs; [3],1
same,Brain: Vacuolation: neuronal (incidence),beagle dogs; [3],2
same,"D.R. ganglion: cerv., thoracic, lumbar: Inflammation (incidence)",beagle dogs; [4],2
same,"D.R. ganglion: cerv., thoracic, lumbar: Vacuolation; ganglion cell (incidence)",beagle dogs; [4],3
same,Ophthalmologic finding: Normal (number of dogs),"beagle dogs; Female 15 mg/kg/day (N=3), after 3 months of dosing",3
same,Ophthalmologic finding: Chorioretinal scar (number of dogs),beagle dogs; [5],1
same,Ophthalmologic finding: Normal (number of dogs),beagle dogs; [5],1
same,Ophthalmologic finding: Retinal detachment (number of dogs),beagle dogs; [5],1
same,Ophthalmologic finding: Normal (number of dogs),beagle dogs; [6],2
same,Ophthalmologic finding: Retinal detachment (number of dogs),beagle dogs; [6],2
same,Ophthalmologic finding: Retinal hemorrhage (number of dogs),beagle dogs; [6],2
same,Ophthalmologic finding: Vitreal hemorrhage (number of dogs),beagle dogs; [6],1
same,"D.R. ganglion: cerv., thoracic, lumbar: Inflammation (incidence)",beagle dogs; [7],1
same,"D.R. ganglion: cerv., thoracic, lumbar: Vacuolation; ganglion cell (incidence)",beagle dogs; [7],1
same,Ophthalmologic finding: Normal (number of dogs),"beagle dogs; Male 7 mg/kg/day (N=3), after 3 months of dosing",3
same,Brain: Degeneration: nerve fiber (incidence),beagle dogs; [8],1
same,Brain: Vacuolation: neuronal (incidence),beagle dogs; [8],3
same,"Eye/Optic nerve: Degeneration, optic nerve fiber (incidence)",beagle dogs; [8],1
same,Eye/Optic nerve: Inflammation: retina (incidence),beagle dogs; [8],1
same,"D.R. ganglion: cerv., thoracic, lumbar: Degeneration: nerve fiber (incidence)",beagle dogs; [9],2
same,"D.R. ganglion: cerv., thoracic, lumbar: Inflammation (incidence)",beagle dogs; [9],2
same,"D.R. ganglion: cerv., thoracic, lumbar: Vacuolation; ganglion cell (incidence)",beagle dogs; [9],3
same,Ophthalmologic finding: Normal (number of dogs),"beagle dogs; Male 15 mg/kg/day (N=3), after 3 months of dosing",3
same,Brain: Degeneration/necrosis; neuronal (incidence),beagle dogs; [10],3
same,Brain: Degeneration: nerve fiber (incidence),beagle dogs; [10],3
same,Brain: Gliosis (incidence),beagle dogs; [10],3
same,Brain: Inflammation: perivascular (incidence),beagle dogs; [10],3
same,Brain: Vacuolation: neuronal (incidence),beagle dogs; [10],3
same,"Eye/Optic nerve: Degeneration, optic nerve fiber (incidence)",beagle dogs; [10],1
same,Eye/Optic nerve: Inclusion: retina (incidence),beagle dogs; [10],3
same,Eye/Optic nerve: Inflammation: retina (incidence),beagle dogs; [10],1
same,Sciatic nerve: Degeneration: nerve fiber (incidence),beagle dogs; [10],1
same,"D.R. ganglion: cerv., thoracic, lumbar: Degeneration: nerve fiber (incidence)",beagle dogs; [11],3
same,"D.R. ganglion: cerv., thoracic, lumbar: Inflammation (incidence)",beagle dogs; [11],2
same,"D.R. ganglion: cerv., thoracic, lumbar: Vacuolation; ganglion cell (incidence)",beagle dogs; [11],3
same,"Spinal cord, cerv., thoracic, lumbar: Degeneration: nerve fiber (incidence)",beagle dogs; [11],2
same,Ophthalmologic finding: Chorioretinal scar (number of dogs),beagle dogs; [12],2
same,Ophthalmologic finding: Tepatum hyperreflectivity (number of dogs),beagle dogs; [12],1
same,Ophthalmologic finding: Normal (number of dogs),beagle dogs; [13],2
same,Ophthalmologic finding: Retinal detachment (number of dogs),beagle dogs; [13],2
same,Ophthalmologic finding: Retinal hemorrhage (number of dogs),beagle dogs; [13],3
same,Ophthalmologic finding: Vitreal hemorrhage (number of dogs),beagle dogs; [13],1
same,GLDH increase vs pretest,"beagle dogs; decedent female, 30 mg/kg/day",2 fold
same,WBC increase vs pretest,"beagle dogs; decedent female, 30 mg/kg/day",< 2 fold
same,neutrophils increase vs pretest,"beagle dogs; decedent female, 30 mg/kg/day",2 fold
same,bile increase vs pretest,"beagle dogs; decedent female, 30 mg/kg/day, Day 84",5 fold
same,brain findings after recovery,beagle dogs; [14],extensive neuronal loss accompanied by marked astrogliosis
same,reversibility of pathological lesions (except thymus and bone marrow),beagle dogs; [14],still present after the 5-week recovery period
same,ALT group mean elevation vs. pretest,beagle dogs; [15],ca. 2 fold
same,GLDH group mean elevation vs. pretest,beagle dogs; [15],ca. 4 fold
same,platelet counts increase,beagle dogs; [16],24–30%
same,reticulocytes (% and total count) decrease,beagle dogs; [16],42–50%
same,NOEL,"beagle dogs; dog, 3-month study",not established
same,severity of lesions in the brain,"beagle dogs; dog, 3-month, 15 and 30 mg/kg/day",dose-related and ranged from slight to moderate
same,ophthalmologic observations,"beagle dogs; dog, 3-month, Week 6 examination",No treatment-related ophthalmologic observations
same,gallbladder microscopic findings,"beagle dogs; dog, 3-month, all treated groups",pigment deposit (lamina propria) was noted in all animals in the treated groups
same,anxiolytic and anti-depressant efficacy,guinea pig,elicit effects indicative of anxiolytic and anti-depressant efficacy
same,extracellular serotonin in the brain,guinea pig,increase extracellular serotonin in the brain
same,binding to adrenergic α1D receptor,adrenergic α1D receptor,binds
same,estimated AUC,[2],0.383 µM·h
same,tolerability,healthy volunteers,well tolerated
